{
  "source": "paper PMC3579011",
  "about": "(Molecular cancer research : MCR, 2012)",
  "key": {"[1]": {"system": "DU145, UMUC3 and J82 cells", "assay": "LDH release with autophagy inhibitor, DU145, UMUC3, J82", "assay_type": "cell-based, human", "details": "bafilomycin A1 40–400 nM added 1 hour prior to CLT1 (25 µg/ml) + FN, 24 hours", "method_in_brief": "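DU145, UMUC3 and J82 cells at about 50% confluence received 40 to 400 nmol/L bafilomycin A1 plus test peptide with fibronectin for 24 h. Cell death was measured as LDH release using a cytotoxicity detection kit. Values were normalized to background death of control cells treated without peptide in the same medium.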"}, "DU145 cells [2]": {"system": "DU145 cells", "assay": "Uptake of fluorescein-CLT1 by fluorescence microscopy, DU145", "assay_type": "cell-based, human", "details": "nocodazole 10 µM, 24 hours, versus DMSO", "method_in_brief": "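DU145 cells were grown on vitronectin-coated coverslips and exposed 24 h to fluorescein-conjugated peptide alone or with nocodazole, with DMSO as vehicle. Cells were fixed in 4% paraformaldehyde and stained with DAPI. Uptake was scored by fluorescence microscopy at ×40 as the percentage of peptide-positive cells per optical field.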"}, "DU145 cells [3]": {"system": "DU145 cells", "assay": "LDH release cytotoxicity assay, DU145", "assay_type": "cell-based"}, "[4]": {"system": "LC3 in UMUC3 and J82 cells", "assay": "LC3 conversion", "assay_type": "cell-based, human", "details": "CLT1 25 µg/ml, 2% serum + FN, 24 hours", "method_in_brief": "(§1)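 Cells were lysed by subcellular protein fractionation to obtain the cytoplasmic fraction, or in 2× SDS sample buffer. Proteins were run on SDS-PAGE and transferred to PVDF, with 0.05% Ponceau S staining to check equal loading. Blots were blocked in 5% BSA and probed overnight at 4°C with anti-cathepsin D or anti-LC3B, then detected with peroxidase-conjugated anti-rabbit or anti-mouse IgG and enhanced chemiluminescence.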"}, "[5]": {"system": "primary human bladder epithelial cells (HBEC)", "assay": "LDH release cytotoxicity assay, primary bladder epithelial cells", "assay_type": "cell-based", "details": "CLT1 75 µg/ml, 24 hours", "method_in_brief": "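Primary human bladder epithelial cells were kept in serum-free Prostalife basal medium with supplements at 37°C and 5% CO2, and treated at about 50% confluence. Peptide diluted in water was added for 24 h in 2% serum alone, or with fibronectin or fibrinogen. Cell death was read as LDH release, expressed as a percentage of maximal release from camptothecin plus 100 nmol/L staurosporine.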"}, "[6]": {"system": "cathepsin D (lysosome leakage) in DU145, UMUC3 and J82 tumor cells", "assay": "Cathepsin D in cytosolic fraction", "assay_type": "cell-based, human", "details": "CLT1 75 µg/ml, 24 hours", "method_in_brief": "as §1"}, "[7]": {"system": "786-0 kidney cancer cells", "assay": "CLT1-induced cell death, 786-0", "assay_type": "cell-based, human"}, "[8]": {"system": "bladder tumor cells (J82, T24, UMUC3, TCCSUP)", "assay": "LDH release cytotoxicity assay, bladder tumor cells", "assay_type": "cell-based", "details": "CLT1 75 µg/ml, 24 hours; even in the presence of urine"}, "angiogenic endothelium": {"system": "angiogenic endothelium", "details": "cited from earlier work"}, "[9]": {"system": "bladder and prostate tumor cells", "assay": "Internalization of fluorescein-CLT1 with fibronectin or fibrinogen", "assay_type": "cell-based, human", "details": "FN or FG each 30 µg/ml", "method_in_brief": "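Cells were grown on vitronectin-coated coverslips and incubated 24 h with fluorescein-conjugated peptide in 2% serum with fibronectin or fibrinogen. They were then fixed in 4% paraformaldehyde and mounted in DAPI-containing medium. Internalization was scored by fluorescence microscopy at ×40 as the percentage of peptide-positive cells per optical field.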"}, "[10]": {"system": "human bladder (J82, T24, UMUC3, TCCSUP), prostate (DU145), kidney (RCC4), breast (MDA-MB-231) and lung (A549) tumor cell lines", "assay": "LDH release cytotoxicity assay, panel of tumor cell lines", "assay_type": "cell-based", "details": "without CLT1"}},
  "note": "Positions of bridges follow the written chain, without caps; N, C: chain ends. No end group written: not given here.",
  "data": [
    {"molecule": "CO/C1=C\\C(C)=C\\[C@@H](C)[C@@H](O)[C@@H](C)C/C(C)=C/C=C/[C@H](OC)[C@@H]([C@@H](C)[C@@H](O)[C@H](C)[C@@]2(O)C[C@@H](O)[C@H](C)[C@@H](C(C)C)O2)OC1=O", "note": "[bafilomycin A1, Bafilomycin A1]", "values": [
      {"measurement": "effect on CLT1 cytotoxicity (LDH release)", "setting": "[1]", "value": "significantly reduced"}
    ]},
    {"molecule": "COC(=O)Nc1nc2ccc(C(=O)c3cccs3)cc2[nH]1", "note": "[nocodazole, reference compound]", "values": [
      {"measurement": "effect on CLT1 uptake", "setting": "DU145 cells [2]", "value": "inhibited"},
      {"measurement": "effect on CLT1 cytotoxicity (LDH release)", "setting": "DU145 cells [3]; nocodazole 10 µM, CLT1 75 µg/ml, 24 hours, versus DMSO", "value": "significantly reduced"}
    ]},
    {"molecule": "CGLIIQKNEC (disulfide 1-10 (inferred)) [CLT1]", "values": [
      {"measurement": "LC3 conversion (autophagy marker)", "setting": "[4]", "value": "causes LC3 conversion"},
      {"measurement": "cytotoxic activity in primary bladder epithelial cells", "setting": "[5]", "value": "largely inactive"},
      {"measurement": "cathepsin D in cytoplasmic fraction (indicator for lysosome leakage)", "setting": "[6]", "value": "increased concentrations"},
      {"measurement": "sensitivity to CLT1-induced cell death", "setting": "[7]", "value": "largely resistant"},
      {"measurement": "cell death of bladder cancer cells", "setting": "[8]", "value": "extensive cell death"},
      {"measurement": "CLT1 concentration at which cytotoxicity reached a plateau", "setting": "DU145 cells [3]; CLT1 7.5–150 µg/ml, 2% serum + 30 µg/ml fibronectin, 24 hours, LDH release", "value": 75, "unit": "µg/mL"},
      {"measurement": "cell death in the absence of plasma fibronectin", "setting": "DU145 cells [3]; prostate tumor cells, FN-depleted serum", "value": "minimal cell death"},
      {"measurement": "anti-angiogenic activity in vivo", "setting": "angiogenic endothelium", "value": "strong anti-angiogenic activity"}
    ]},
    {"molecule": "fibrinogen", "values": [
      {"measurement": "effect on CLT1 uptake / internalization", "setting": "[9]", "value": "largely prevents"}
    ]},
    {"molecule": "fibronectin", "values": [
      {"measurement": "effect on CLT1 uptake / internalization", "setting": "[9]", "value": "supports"},
      {"measurement": "fibronectin concentration at which CLT1 cytotoxicity occurred", "setting": "DU145 cells [3]; FN-depleted serum, CLT1 75 µg/ml, FN 3–100 µg/ml, within 24 hours, LDH release", "value": 10, "unit": "µg/mL"},
      {"measurement": "effect of protein alone on tumor cell fate", "setting": "[10]", "value": "no effect"}
    ]}
  ]
}
